GSIS activator: GLuc luminescence reporter in INS-1E cells, primary screen for activators of glucose-dependent secretion of insulin. INS-1E GLuc reporter insulin secretion, 2-3 h. activation, % at 16.6 µM. 370,000 tested, 0.61% active;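 active = lowest replicate activation of at least 40%, so every replicate reaches that level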
RAD52 anneal inh: RAD52 DNA annealing inhibitors, primary screen, biochemical, FRET, single point, set 2. DNA repair protein RAD52 homolog (Homo sapiens), P43351. recombinant RAD52 DNA annealing, FRET fluorescence. inhibition, % at 18.7 µM. 360,000 tested, 0.46% active;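 active = every replicate showing at least 50% inhibition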
AF4-AF9 inh: inhibitors of AF4 peptide binding to AF9, primary screen, biochemical, AlphaScreen, biotin-AF4 peptide, FLAG-AF9, single point. Protein AF-9 (Homo sapiens), P42568. inhibition, % at 10 µM. 350,000 tested, 0.47% active. AID 651704, 2012;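 active = every replicate reaching a set inhibition limit, whatever the replicate mean, cut at about 25% in these data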
ERAP1 HTS inh: human ERAP1 aminopeptidase inhibitors, primary screen, biochemical, single point, plate reader; 340,000 tested, 0.15% active; recombinant ERAP1, Leu-AMC fluorescence, 60 min; inhibition, % at 10.7 µM; Endoplasmic reticulum aminopeptidase 1 (Homo sapiens), Q9NZ08; AID 652197, 2013;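 active = mean replicate inhibition of at least 30%, or all replicates individually reaching that 30% level; inactive = mean below 30% and not every replicate reaching it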
S100A4 MyoIIA: inhibitors of S100A4-myosin IIA peptide binding, primary screen, biochemical, fluorescence polarization, TAMRA-MyoIIA peptide. inhibition, % at 10.7 µM. AID 652163, 2013. 360,000 tested, 0.14% active;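 active = mean inhibition of at least 70% across replicates, with every replicate also reaching that level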
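System – human S100A4 monomer protein, biochemical binding assay · Buffer or medium – Calcium-containing HEPES buffer, pH 7.2 · Timing – 5 min between mix addition and reading · Also added – TAMRA-labelled myosin IIA heavy-chain peptide probe, 5 nM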
Hits are given with their value; - = inactive; . = not tested or not shown; + = active, no number. An excerpt weighted towards active compounds, which were near 1.5% of everything screened.

SMILES	GSIS activator	RAD52 anneal inh	AF4-AF9 inh	ERAP1 HTS inh	S100A4 MyoIIA
CCN1CCSc2ccc(C(=O)NCc3ccccc3Br)cc21	-	-	-	-	-
Cc1ccc(NC(=O)NCCN2CCN(c3ccccc3)CC2)cc1Cl	-	-	-	-	-
C[C@@H]1CCCCO[C@@H](CN(C)S(=O)(=O)c2ccc(F)cc2)[C@@H](C)CN([C@@H](C)CO)C(=O)c2cc(NS(=O)(=O)c3cn(C)cn3)ccc2O1	-	-	-	-	-
O=C(c1ccncc1)N1CC(=O)N2[C@H](CO)[C@@H](c3ccc(/C=C/c4ccccc4)cc3)[C@H]2C1	-	-	-	-	-
CCCCn1c(O)c(/C=C2\C=Nc3ccccc32)c(=O)[nH]c1=O	.	-	-	-	80.6
O=C(OCc1c(-c2ccccc2)ncc2ccccc12)c1cccs1	55	-	-	-	-
CCn1c(CNC(=O)c2cccc(C)c2)nnc1SCC(=O)N1CCOCC1	43.7	-	-	-	-
CCCCc1ccc(NC(=S)NCCc2ccc(F)cc2)cc1	46.3	-	-	-	-
CC(=O)Nc1ccc2c(c1)CC(=O)N(C)C[C@H](C)[C@H](CN(C)C)O2	-	.	.	.	.
COc1ccc2c3c(n(C)c2c1)[C@H](CO)N(S(C)(=O)=O)CC31CN(C(=O)Nc2cccc(F)c2)C1	-	-	-	-	-
C[C@@H]1CN([C@@H](C)CO)C(=O)c2cccc(NC(=O)c3ccc(-c4nccs4)cc3)c2O[C@@H]1CN(C)S(=O)(=O)c1ccc(Cl)cc1	-	-	-	-	-
OC[C@@H]1Nc2ccc(C#Cc3ccc(F)cc3)cc2[C@H]2[C@@H]1CCN2Cc1nccs1	-	.	.	.	.
CCn1nnnc1NCc1ccc(OCc2c(F)cccc2Cl)c(OC)c1	43	-	-	.	-
C1CCC(C(CC2CCCCN2)C2CCCCC2)CC1 (stereo not given)	103.6	-	-	-	-
Cc1ccc(S(=O)(=O)N(C)C[C@H]2OCCCC[C@H](C)Oc3ccc(NC(=O)c4ccccc4)cc3C(=O)N([C@H](C)CO)C[C@H]2C)cc1	-	-	-	-	-
COc1ccccc1CNC(=O)COC(=O)c1cc(C)nc2ccccc12	48.5	-	-	-	-
CCOC(=O)C1=C(COC(=O)/C=C/c2cccc(OC)c2OC)NC(=O)NC1C (stereo not given)	57.4	-	-	-	-
COc1ccc2nc(CCN(C)C(=O)C3CCC(=O)N(Cc4cccc(F)c4)C3)[nH]c2c1 (stereo not given)	61	-	-	-	-
O=C(Nc1ccc(F)cc1)N[C@@H]1CC[C@H](CCNS(=O)(=O)c2ccccc2F)O[C@H]1CO	-	-	-	-	-
Cc1ccc(-c2csc3ncnc(SCC(N)=O)c23)cc1	45.3	-	-	-	-
C[C@H]1CN(C)C(=O)c2cccc(NS(C)(=O)=O)c2O[C@@H]1CN(C)C	-	.	.	.	.
CC(=O)Nc1cccc(C(=O)NC2CCCc3c2cnn3-c2ccccc2F)c1 (stereo not given)	-	-	-	-	199
CS(=O)(=O)c1ccc2nc(NC(=O)Nc3ccc(Cl)c(Cl)c3)sc2c1	260.3	.	.	.	.
COC(=O)c1sc2ccccc2c1NC(=O)c1cccs1	58	-	-	-	-
COc1ccc(COC[C@]23NC(=O)N[C@H](c4ccccc4O2)[C@H]3CO)cc1	.	-	26	-	-
SMILES	GSIS activator	RAD52 anneal inh	AF4-AF9 inh	ERAP1 HTS inh	S100A4 MyoIIA
COc1ccc(C(=O)NCC(=O)OCC(=O)Nc2ccc(C)c(S(=O)(=O)N(C)C)c2)cc1OC	68	-	-	-	-
Cc1ccc(S(=O)(=O)/N=c2\scc(C)n2C)cc1	-	-	-	.	-
COc1ccc(S(=O)(=O)N(C)C[C@H]2OCCCC[C@H](C)Oc3ccc(NS(=O)(=O)c4cccs4)cc3C(=O)N([C@H](C)CO)C[C@@H]2C)cc1	-	-	-	-	-
COc1ccc(CN2CC3(CCN(S(=O)(=O)c4ccc(C)cc4)CC3)c3c([nH]c4cc(OC)ccc34)[C@@H]2CO)cc1	-	.	.	.	.
COc1ccc(NC(=O)N(C)C[C@H]2Oc3c(NC(=O)c4ccc(-c5nccs5)cc4)cccc3C(=O)N([C@H](C)CO)C[C@@H]2C)cc1	-	-	-	-	-
CCOC(=O)[C@@H]1[C@H]2COc3cc(OC)ccc3[C@@H]2N2C(=O)N(c3cccc(C)c3)C(=O)[C@]12C	-	-	.	-	87.2
COc1ccc(NC(=O)COc2ccc(C(=O)NC3CCCc4ccccc43)cc2OC)cc1 (stereo not given)	176	.	.	.	.
Cc1ccc(-c2nc3ncccn3c2N)cc1	-	-	-	.	-
C[C@@H]1CN([C@H](C)CO)C(=O)Cc2cc(N(C)C)ccc2O[C@H]1CN(C)Cc1ccc(-c2ccccc2)cc1	-	-	36	-	-
